Assays:
hepatitis B virus (HBV) [1] = conditions: HepAD38 cells, 1–10 μM; cited from earlier work
hepatitis B virus (HBV) [2] = assay: Inhibition of HBsAg secretion in HBV-replicating HepAD38 cells; assay type: cell-based; conditions: for Inhibition of HBsAg secretion (in words): 5 μM, relative to vehicle 0.5% DMSO
Procedure, shortened: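 HepAD38 cells carry an integrated HBV genome under a tetracycline-regulated promoter, […]. Cells were treated with test compound. HBsAg secreted into the culture supernatant was quantified by ELISA. Selectivity index was taken as CC50/IC50.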

hepatitis B virus (HBV) [3] = assay: Reduction of intracellular HBV rcDNA in HepAD38 cells; assay type: cell-based; conditions: qPCR, relative to 0.5% DMSO vehicle
HepAD38 cells = assay: Cytotoxicity in HepAD38 cells; assay type: cell-based; conditions: read-out: Cytotoxicity CC50, MTS assay, 0 to 100 μM
[4] = Cytotoxicity in HepAD38 cells; assay type: cell-based; conditions: human, Cytotoxicity CC50, HepAD38 cells, MTS assay, 0 to 100 μM

| SMILES | Effect on cccDNA levels (in words) (hepatitis B virus (HBV) [1]) | Inhibition of HBsAg secretion (in words) (hepatitis B virus (HBV) [2]; HepAD38 cells) | Selectivity index: CC50/IC50 (hepatitis B virus (HBV) [2]; HepAD38 cells, CC50 (MTS) / HBsAg IC50) | IC50 (hepatitis B virus (HBV) [2]; Hepatitis B virus, HePAD38, read-out: HBsAg IC50) [µM] | rcDNA inhibition [%]: compound (5 μM) (hepatitis B virus (HBV) [3]) | CC50 (HepAD38 cells) [µM] | CC50 at 14 days [4] [µM] |
| --- | --- | --- | --- | --- | --- | --- | --- |
| C[C@@]1(CO)[C@H](O)CC[C@@]2(C)[C@H]1CC[C@H]1C[C@@H]3C[C@@]12CC[C@]3(O)CO [aphidicolin] | effectively reduces cccDNA levels in a dose-dependent manner |  |  |  |  |  |  |
| CC[C@]12C=CCN3CC[C@]4(C(=C(C(=O)OC)C1)Nc1ccccc14)[C@@H]32 [compound 6, tabersonine] |  | only modest inhibitory activity | 2.86 | 14.6 ± 4.1 | minimal or no effect | 41.8 ± 3.1 |  |
| CCOC(=O)C1=C[C@]2(CC)CCCN3CCc4c(n1c1ccccc41)[C@@H]32 [compound 8, vinpocetine] |  | negligible inhibitory effects |  |  | minimal or no effect |  | > 100 |
